Assay results from different studies.
Lines come from different studies, so protocols differ.
BCHE: Cholinesterase (BCHE, Equus caballus, UniProt P81908)
DRD1: D(1A) dopamine receptor (DRD1, Homo sapiens, UniProt P21728)
Sterol carrier protein 2: Sterol carrier protein 2 (Aedes aegypti, UniProt Q86PR3)

SMILES	target	observed	action	technique	notes	measurement	result
CNc1nc(C#Cc2ccc(Cl)s2)nc2c1ncn2[C@@H]1O[C@H](C(=O)OC)[C@@H](O)[C@H]1O	Sodium-dependent serotonin transporter (SLC6A4, Homo sapiens, UniProt P31645)	ligand displacement	–	radioligand	cell membranes	Ki	> 10 µM
CC=C1[C@H]2C=C(C)C[C@]1(N(C)C)c1ccc(=O)[nH]c1C2	BCHE	enzyme activity	inhibitor	Ellman	–	IC50	224 µM
C[C@H]1c2c[nH]c3cccc(c23)S[C@H]1C(=O)O	trpS (Geobacillus stearothermophilus, UniProt P00953)	binding	–	ITC	–	Kd	3.1 µM
CC(CCc1ccc(O)cc1)NCCc1ccc(O)c(O)c1 (stereo not drawn)	DRD1	cAMP	agonist	TR-FRET	–	EC50	13 µM
O=S(=O)(O)c1ccc(-c2c3nc(c(-c4ccc(S(=O)(=O)O)cc4)c4ccc([nH]4)c(-c4ccc(S(=O)(=O)O)cc4)c4nc(c(-c5ccc(S(=O)(=O)O)cc5)c5ccc2[nH]5)C=C4)C=C3)cc1	Galectin-7 (LGALS7, Homo sapiens, UniProt P47929)	binding	–	–	–	Kd	9.5 µM
O=c1c(O)c(-c2ccc(O[C@@H]3O[C@H](CO)[C@@H](O)[C@H](O)[C@H]3O)c(O)c2)oc2cc(O)cc(O)c12	BCHE	enzyme activity	inhibitor	–	–	Ki	0.0281 µM
CN(C)C(=O)COC(=O)c1cc(-c2ccc([C@H]3C[C@H]4C[C@@H]3CN4)cc2)c2ccc(-c3ccc(C(F)(F)F)cc3)cc2c1	DRD1	cell-free assay	–	radioligand	–	Ki	1.4 to 2.2 µM
CC=C1[C@H]2C=C(C)C[C@]1(N(C)C)c1ccc(OC)nc1C2	BCHE	enzyme activity	inhibitor	Ellman	–	IC50	1350 µM
COc1cc(/C=C2\CCC/C(=C\c3cc(OC)c(OC)c(OC)c3)C2=O)cc(OC)c1OC	Sterol carrier protein 2	ligand displacement	–	fluorescence	–	EC50	12.1 µM
N[C@H]1C[C@@H](CO)[C@H](c2ccc(-c3cc(C(=O)O)cc4cc(-c5ccc(C(F)(F)F)cc5)ccc34)cc2)C1	DRD1	cell-free assay	–	radioligand	–	Ki	1.4 to 2.2 µM
CNC[C@H](O)c1cccc(O)c1	DRD1	cAMP	agonist	TR-FRET	–	EC50	2.8 µM
O=c1c(O)c(-c2ccc(O)c(O)c2)oc2cc(O)cc(O)c12	Sterol carrier protein 2	ligand displacement	–	–	–	EC50	18.4 µM
